Series [1] can be described thus: Ratio of drug uptake in brain to blood in C57BL/6 mouse at 6 umol/kg, po dosed in carboxymethyl cellulose 0.5% w/v in water/Tween 80 (99.5/0.5, v/v) measured 1 hr post dosing by LC/MS/MS analysis. The series is classed as ADME, organism-based. The method in brief: (§1)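 Male C57BL/6 mice dosed by oral gavage, 10 mL/kg. Blood sampled 0.25, 0.5, 1, 2, 4, 6 h; brain at 1 and/or 4 h; n = 3 per time. Blood acetonitrile-precipitated, brain water-homogenized then precipitated; LC-MS/MS with weighted linear calibration.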

Series [2] in a line: Ratio of drug uptake in brain to blood in C57BL/6 mouse at 60 umol/kg, po dosed in carboxymethyl cellulose 0.5% w/v in water/Tween 80 (99.5/0.5, v/v) measured 4 hrs post dosing by LC/MS/MS analysis. The series is classed as ADME, organism-based. The method in brief:
as §1

For series [3], the system named is Brain. Nature of the series: Drug uptake in C57BL/6 mouse brain at 60 umol/kg, po dosed in carboxymethyl cellulose 0.5% w/v in water/Tween 80 (99.5/0.5, v/v) measured 4 hrs post dosing by LC/MS/MS analysis. To be noted: in vivo. The series is classed as ADME, organism-based. The method in brief:
as §1

Series [4] relates to Brain. Kind of series: Drug uptake in C57BL/6 mouse brain at 2 umol/kg, iv dosed in N-methyl pyrrolidone/blank plasma (10:90 v/v) measured 1 hr post dosing by LC/MS/MS analysis. The series is classed as ADME, organism-based. The note with it: in vivo. The method in brief:
(§2)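 Male C57BL/6 mice, saphenous vein injection under light anesthesia, 5 mL/kg. Blood at 5, 30 min and 1, 2, 4, 6, 8 h; brain at 5 min, 1, 4, 8 h; n = 3/time. LC-MS/MS after acetonitrile precipitation (brain water-homogenized). Noncompartmental analysis, 1/Y weighting, terminal slope from ≥3 points.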

The nature of series [5]: Drug uptake in C57BL/6 mouse blood at 6 umol/kg, po dosed in carboxymethyl cellulose 0.5% w/v in water/Tween 80 (99.5/0.5, v/v) measured 4 hrs post dosing by LC/MS/MS analysis. It is filed as ADME, organism-based. To be noted: read-out: Drug uptake. The gist of the method: as §1
The next series deals with MDR1 (human). Nature of the series: Efflux ratio of permeability from basolateral to apical over apical to basolateral side of MDCK cells expressing human MDR1 at 5 uM after 2 hrs by LC/MS analysis. It is filed as ADME, cell-based, Canis lupus familiaris. To be noted: dog. The gist of the method: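 MDCK cells retrovirally transduced with human MDR1, seeded on transwells ≥3 days; bidirectional transport at 5 μM, 2 h, 37 °C, LC/MS quantitation. Papp = (dQ/dt)/(A·C0), A 0.11 cm2; ER = Papp B>A / Papp A>B. Means of at least three experiments.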

Series [6] relates to Brain. Nature of the series: Drug uptake in C57BL/6 mouse brain at 60 umol/kg, po dosed in carboxymethyl cellulose 0.5% w/v in water/Tween 80 (99.5/0.5, v/v) measured 1 hr post dosing by LC/MS/MS analysis. The series is classed as ADME, organism-based. The note with it: in vivo. The gist of the method:
as §1

Series [7] can be described thus: AUC (0 to infinity) in C57BL/6 mouse at 60 umol/kg, po dosed in carboxymethyl cellulose 0.5% w/v in water/Tween 80 (99.5/0.5, v/v) by LC/MS/MS analysis. Details: dose 60 umol/kg, route oral, time infinity. The note with it: in vivo. It is filed as ADME, organism-based. The gist of the method: (§3)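 Male C57BL/6 mice were dosed by oral gavage at 10 mL/kg. Blood was sampled at 0.25, 0.5, 1, 2, 4 and 6 h postdose, extracted by acetonitrile precipitation and quantified by LC-MS/MS (typical LLOQ 0.4 ng/mL). AUCinf was obtained by noncompartmental analysis of concentration–time profiles, weighting 1/Y, with at least three terminal log-linear points.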

A short description of series [8]: Oral bioavailability in C57BL/6 mouse at 6 umol/kg dosed in carboxymethyl cellulose 0.5% w/v in water/Tween 80 (99.5/0.5, v/v) by LC/MS/MS analysis. The series is classed as ADME, organism-based. To be noted: in vivo. The gist of the method: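 Oral gavage (10 mL/kg) to male C57BL/6 mice with iv reference segment (2 μmol/kg, NMP/blank plasma 10:90). Noncompartmental analysis of LC-MS/MS blood profiles, 1/Y weighting; %F = dose-normalized oral AUC / dose-normalized iv AUC × 100, assuming linear pharmacokinetics between doses.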

A further series concerns the target Beta-secretase 1 (Homo sapiens, UniProt P56817).
A short description of series [9]: Drug uptake in C57BL/6 mouse blood at 2 umol/kg, iv dosed in N-methyl pyrrolidone/blank plasma (10:90 v/v) measured 4 hrs post dosing by LC/MS/MS analysis. The series is classed as ADME, organism-based. The note with it: read-out: Drug uptake. The gist of the method: as §2
The test system of series [10] is Brain. Kind of series: Drug uptake in C57BL/6 mouse brain at 6 umol/kg, po dosed in HS15/propylenglycol/citrate buffer, pH 4.75, 50 mM (10/5/85, v/v/v) measured 1 hr post dosing by LC/MS/MS analysis. The note with it: in vivo, pH 4.75, 1 h. The series is classed as ADME, organism-based. The gist of the method: as §1
The test system of series [11] is Brain. Kind of series: Drug uptake in C57BL/6 mouse brain at 60 umol/kg, po dosed in HS15/propylenglycol/citrate buffer, pH 4.75, 50 mM (10/5/85, v/v/v) measured 1 hr post dosing by LC/MS/MS analysis. To be noted: in vivo, pH 4.75, 1 h. The series is classed as ADME, organism-based. The gist of the method:
as §1

A short description of series [12]: Drug uptake in C57BL/6 mouse blood at 6 umol/kg, po dosed in HS15/propylenglycol/citrate buffer, pH 4.75, 50 mM (10/5/85, v/v/v) measured 4 hrs post dosing by LC/MS/MS analysis. It is filed as ADME, organism-based. The note with it: read-out: Drug uptake. The gist of the method:
as §1

Series [13] is described as follows: AUC (0 to infinity) in C57BL/6 mouse at 60 umol/kg, po dosed in HS15/propylenglycol/citrate buffer, pH 4.75, 50 mM (10/5/85, v/v/v) by LC/MS/MS analysis. It is filed as ADME, organism-based. On the set-up: dose 60 umol/kg, route oral, time infinity. To be noted: plasma. The gist of the method: as §3
Series [14] can be described thus: Drug uptake in C57BL/6 mouse blood at 60 umol/kg, po dosed in HS15/propylenglycol/citrate buffer, pH 4.75, 50 mM (10/5/85, v/v/v) measured 1 hr post dosing by LC/MS/MS analysis. The series is classed as ADME, organism-based. The note with it: read-out: Drug uptake. The gist of the method: as §1
For series [15], the system named is Brain. Nature of the series: Drug uptake in C57BL/6 mouse brain at 6 umol/kg, po dosed in HS15/propylenglycol/citrate buffer, pH 4.75, 50 mM (10/5/85, v/v/v) measured 4 hrs post dosing by LC/MS/MS analysis. The series is classed as ADME, organism-based. To be noted: in vivo, pH 4.75, 4 h. The gist of the method: as §1
Series [16] in a line: Ratio of drug uptake in brain to blood in C57BL/6 mouse at 60 umol/kg, po dosed in HS15/propylenglycol/citrate buffer, pH 4.75, 50 mM (10/5/85, v/v/v) measured 4 hrs post dosing by LC/MS/MS analysis. The series is classed as ADME, organism-based. The method in brief:
(§4)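 Male C57BL/6 mice received the dose by oral gavage at 10 mL/kg. Blood and brain were collected at 1 and/or 4 h postdose. Brain was homogenised in water, and both matrices were extracted by acetonitrile precipitation and quantified by LC-MS/MS. The ratio is mean brain (nmol/g) over mean blood (nmol/mL) concentration, n = 3.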

The subject of series [17] is Brain. Nature of the series: Drug uptake in C57BL/6 mouse brain at 60 umol/kg, po dosed in HS15/propylenglycol/citrate buffer, pH 4.75, 50 mM (10/5/85, v/v/v) measured 4 hrs post dosing by LC/MS/MS analysis. To be noted: in vivo, pH 4.75, 4 h. It is filed as ADME, organism-based. The method in brief:
as §1

The nature of series [18]: Ratio of drug uptake in brain to blood in C57BL/6 mouse at 6 umol/kg, po dosed in HS15/propylenglycol/citrate buffer, pH 4.75, 50 mM (10/5/85, v/v/v) measured 4 hrs post dosing by LC/MS/MS analysis. The series is classed as ADME, organism-based. The method in brief: as §4
The nature of series [19]: Ratio of drug uptake in brain to blood in C57BL/6 mouse at 60 umol/kg, po dosed in HS15/propylenglycol/citrate buffer, pH 4.75, 50 mM (10/5/85, v/v/v) measured 1 hr post dosing by LC/MS/MS analysis. It is filed as ADME, organism-based. The gist of the method:
as §4

Molecules are shown by their SMILES. pIC50: −log10 of the molar value.

Beta-secretase 1, sequence (P56817 whole entry): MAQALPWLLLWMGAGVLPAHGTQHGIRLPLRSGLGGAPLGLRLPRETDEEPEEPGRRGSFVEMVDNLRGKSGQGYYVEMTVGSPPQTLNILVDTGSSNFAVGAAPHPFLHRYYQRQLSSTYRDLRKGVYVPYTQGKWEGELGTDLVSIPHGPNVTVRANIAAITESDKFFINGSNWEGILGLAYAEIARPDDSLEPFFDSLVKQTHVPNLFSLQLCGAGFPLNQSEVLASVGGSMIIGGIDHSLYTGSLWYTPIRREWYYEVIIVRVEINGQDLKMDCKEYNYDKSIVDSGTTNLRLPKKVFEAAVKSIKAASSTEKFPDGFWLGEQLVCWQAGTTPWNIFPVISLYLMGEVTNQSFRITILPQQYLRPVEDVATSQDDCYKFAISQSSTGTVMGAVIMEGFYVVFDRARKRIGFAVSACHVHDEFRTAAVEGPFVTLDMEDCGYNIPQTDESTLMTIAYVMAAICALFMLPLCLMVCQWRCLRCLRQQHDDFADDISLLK

As usually defined, the Kp is tissue or fluid exposure divided by exposure in the circulation. What is called efflux ratio is the permeability from basolateral to apical divided by that in the opposite direction, in the common usage. As usually defined, the AUC(0-inf) is the area under the concentration-time curve extrapolated to infinity. Usually bioavailability stands for the share of a dose that reaches the circulation, judged against a reference dose that is usually intravenous. The term pIC50 denotes −log10 of the IC50, conventionally taken in molar units. The low end stands for a high IC50, the high end for a low IC50. Turning to `CC(C)(C)c1cccc(CN[C@H]2CS(=O)(=O)C[C@@H](Cc3cc(F)c(N)c(OCC(F)(F)F)c3)[C@@H]2O)c1`, the concentration ratio (Kp) at 1 h in series [1] is 2.7. For the same compound, the concentration ratio (Kp) at 4 h in series [2] turned out to be 0.3. Besides, the values for the Drug uptake in the series on Brain [3], in the series with Brain [4] and with Brain [6] were 0.55 nmol/g, 0.11 nmol/g and 1.19 nmol/g, respectively. Moreover, the concentration at 4 h in series [5] and in series [9] was 10 nM throughout. Also, the efflux ratio at 2 h, 5 µM in the series with MDR1 (human) came to 5. Moreover, the AUC(0-inf) in series [7] was 14.8 µM·h. This compound also gave a bioavailability in series [8] of 52%. The same compound showed a pIC50 against Beta-secretase 1 of 8.22.

In the case of `CC(C)(C)c1cccc(CN[C@H]2CS(=O)(=O)C[C@@H](Cc3cc(F)c(N)c(OC(C(F)(F)F)C(F)(F)F)c3)[C@@H]2O)c1`, the Drug uptake with Brain [10] is on record as 0.02 nmol/g; in the series with Brain [11], 0.23 nmol/g; in the series on Brain [15], 0.01 nmol/g; in the series with Brain [17] it was 0.15 nmol/g. In addition, the concentration at 4 h in [12] was 30 nM. The same compound returned an AUC(0-inf) in series [13] of 4.07 µM·h. For the same compound, the concentration at 1 h in [14] worked out at 470 nM. In addition, the results for the Kp at 4 h in series [16] and in [18] were 0.8 and 0.3, respectively. Further, in [19], the Kp at 1 h is 0.5.

Source of the values: ChEMBL document CHEMBL2046351, “Discovery of cyclic sulfone hydroxyethylamines as potent and selective β-site APP-cleaving enzyme 1 (BACE1) inhibitors: structure-based design and in vivo reduction of amyloid β-peptides” (J Med Chem, 2012).
